Laboratory results as given in PubChem BioAssay.
Results filed as inconclusive are left out. Activity calls are given as the source filed them.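 Rule for the calls, unless noted: active = cell viability at or below a set limit in both duplicate runs, the limit being the all-compound median minus 4 SD (cut at about 23% in these data, passing the limit was not always enough); inconclusive = no clear call, values can overlap the other calls; inactive = the rest.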

Legend:
[1] = S. cerevisiae growth inhibition in permissive medium (OD615), pilot counter-assay for S. cerevisiae lifespan shortening project, permissive growth control (AID 705;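 active = growth inhibition above 25% in both replicates, a cutoff set 3 SD above the mean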); settings: OD615, 24 h, at 10 µM, stronger effect = higher value
Method in brief: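 System: S. cerevisiae with engineered DeaD lifespan system / Measured by: absorbance (optical density) at 615 nm / Read-out: reduction in yeast growth (OD615) / Times: 4 h cell pre-growth, 24 h exposure at 30 °C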

[2] = S. cerevisiae growth inhibition in restrictive medium, OD615, pilot screen, restrictive growth control, yeast lifespan reduction project (AID 706;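 active = growth inhibition above a set limit, 3 SD over mean compound inhibition, in both replicates, cut at about 43% in these data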;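 note: modified DeaD lifespan yeast strain shifted to restrictive glucose medium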); settings: OD615, 48 h, at 10 µM, stronger effect = higher value
Method in brief: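 System: Engineered S. cerevisiae DeaD strain | Buffer or medium: Glucose-based CSMM-D restrictive medium | Schedule: 4 h pre-incubation, 48 h exposure at 30 °C | Technique: Optical density at 615 nm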

[3] = doxorubicin toxicity protection in MRP-1 cells – H69AR cells, CellTiter-Glo, duplicate, MRP-1 activator project, pilot screen (AID 807;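 active = viability increase at or above a cutoff of the median across tested compounds plus 3 SD, cut at about 8.5% in these data, passing the limit was not always enough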;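 note: compound pretreatment 18-22 h then 72 h combined with doxorubicin; 0% = doxorubicin alone and 100% = vehicle without doxorubicin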); settings: H69AR viability with doxorubicin, CellTiter-Glo luminescence; at 10 µM; stronger effect = higher value
[4] = viability of HCT116 without oncogenic beta-catenin – human colon tumor cells, pilot screen (AID 823); settings: HCT116 beta-catenin knockout viability, CellTiter-Glo, 60 h; at 10 µM; stronger effect = lower value;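 note: 0% = wells killed by 20 µM Hyamine and 100% = untreated DMSO cell wells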
[5] = viability of PTEN-null HCT116 cells – cell-based, HCT116 clonal line, CellTiter-Glo, pilot screen (AID 824;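 active = viability at or below 27.92% in each of two runs, the all-compound median minus 4 SD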;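 note: 0% = 20 µM Hyamine control and 100% = vehicle cell control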); settings: HCT116 PTEN-deleted viability, 60 h, at 10 µM, stronger effect = lower value
[6] = RAM pathway blockade in budding yeast – dse1pr::URA3 reporter, 5-FOA selection, pilot screen (AID 869;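 active = inhibition over a set limit, the all-compound mean plus 3 SD, in both replicate runs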;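 note: 0% = DMSO wells with no growth and 100% = 10 µM 1-NA-PP1 with full growth; RAM network block rescues cells from 5-FOA so hits raise OD615 growth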); settings: S. cerevisiae dse1pr::URA3 5-FOA growth, OD615, 2 d; at 10 µM; stronger effect = higher value; strain carries analog-sensitive mutant Cbk1 kinase
[7] = RAM signaling pathway blockade in yeast – S. cerevisiae, Pdr1DBD-CYC8 efflux-inhibited sensitized strain, primary screen (AID 1298;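 active = RAM network inhibition above 8.4% in each of two replicates, 3 SD over the compound average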;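 note: 0% = DMSO untreated cells without growth and 100% = 10 µM 1-NA-PP1 full growth; higher means more yeast growth rescued from 5-FOA killing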); settings: S. cerevisiae cbk1-as DSE1-URA3 strain, 5-FOA growth OD615, 2 d; at 50 µM; stronger effect = higher value

CSc1ccc(S(=O)(=O)Nc2ccc3c(c2)OCCO3)cc1
inactive: growth inhibition [1] -3.2% | growth inhibition [2] -11% | viability increase [3] -3.95% | viability [4] 62.2% | viability [5] 71.9% | inhibition [6] 1.67% | RAM network inhibition [7] -0.87%

COC(=O)CCc1n[nH]c(=O)[nH]c1=O
inactive: growth inhibition [1] 3.66% | growth inhibition [2] 9.25% | viability increase [3] 0.89% | viability [4] 106% | viability [5] 102% | inhibition [6] 0.54% | RAM network inhibition [7] -0.87%

CCOCCCn1cnc2c([nH]c3cc(OC)ccc32)c1=O
inactive: growth inhibition [1] -14.1% | growth inhibition [2] -13.8% | viability increase [3] -0.55% | viability [4] 95.8% | viability [5] 96.9% | inhibition [6] 1.41% | RAM network inhibition [7] 5.51%

Cc1noc(NS(=O)(=O)c2ccc(NC(=O)CSc3nc4c(cc3C#N)CCC4)cc2)c1C
active: growth inhibition [2] 48%
inactive: growth inhibition [1] 4.79% | viability increase [3] 1.01% | viability [4] 107% | viability [5] 98.3% | inhibition [6] 0.805% | RAM network inhibition [7] 8.22%

COc1ccccc1-c1coc2cc(O)cc(O)c2c1=O
inactive: growth inhibition [1] 3.81% | growth inhibition [2] 9.45% | viability increase [3] 0.63% | viability [4] 93.4% | viability [5] 92.6% | inhibition [6] 0.26% | RAM network inhibition [7] 0.05%

Cc1cc2nsnc2c(S(=O)(=O)NCC(=O)O)c1C
inactive: growth inhibition [1] -7.75% | growth inhibition [2] -1.79% | viability increase [3] 1.73% | viability [4] 100% | viability [5] 102% | inhibition [6] 2.25% | RAM network inhibition [7] 0.2%

Cc1nc(C)c(C(=O)Nc2ccccc2)s1
inactive: growth inhibition [1] -0.755% | growth inhibition [2] -6.96% | viability increase [3] -0.17% | viability [4] 98.4% | viability [5] 88.3% | inhibition [6] 0.68% | RAM network inhibition [7] 3.02%

CCC(=O)NCCc1cc2ccc(C)cc2[nH]c1=O
inactive: growth inhibition [1] -3.85% | growth inhibition [2] -15.4% | viability increase [3] -1.94% | viability [4] 110% | viability [5] 93.8% | inhibition [6] 2.58% | RAM network inhibition [7] 0.78%

Cn1c(SCc2c(F)cccc2Cl)nnc1-c1cnccn1
inactive: growth inhibition [1] 3.5% | growth inhibition [2] 9.8% | viability increase [3] -0.67% | viability [4] 96.5% | viability [5] 93.8% | inhibition [6] 1.94% | RAM network inhibition [7] 5.07%

CN(C)S(=O)(=O)c1ccc(-c2ccccc2)cc1
inactive: growth inhibition [1] -6.75% | growth inhibition [2] -4.33% | viability increase [3] 0.02% | viability [4] 91.9% | viability [5] 90.6% | inhibition [6] 0.455% | RAM network inhibition [7] 8.77%

COc1ccc(OC)c2sc(NC(=O)CCS(=O)(=O)c3ccccc3)nc12
inactive: growth inhibition [1] -8.91% | growth inhibition [2] -10.2% | viability increase [3] -8.72% | viability [4] 36.1% | viability [5] 44.3% | inhibition [6] 4.41% | RAM network inhibition [7] 11%

Cc1cc(C(=O)NCC2CCCO2)n(-c2ccccc2)n1 (configuration not stated)
inactive: growth inhibition [1] -0.68% | growth inhibition [2] -2.33% | viability increase [3] -1.22% | viability [4] 100% | viability [5] 103% | inhibition [6] 0.28% | RAM network inhibition [7] 2.07%

CCCc1ncc(C(O)c2cccc(OC)c2OC)n1C (configuration not stated)
inactive: growth inhibition [1] -11% | growth inhibition [2] -23% | viability increase [3] -2.63% | viability [4] 95.9% | viability [5] 94.4% | inhibition [6] 0.71% | RAM network inhibition [7] 1.45%

O=c1sc(N2CCN(c3ccccc3F)CC2)nc2ccsc12
inactive: growth inhibition [1] -7.07% | growth inhibition [2] -8.01% | viability increase [3] -1.94% | viability [4] 85.3% | viability [5] 81.9% | inhibition [6] 3.63% | RAM network inhibition [7] 7.46%

CCn1c(=O)cc(OCC(=O)Nc2ccccc2C#N)c2ccccc21
inactive: growth inhibition [1] -22.1% | growth inhibition [2] -8.12% | viability increase [3] -1.86% | viability [4] 95.1% | viability [5] 94.7% | inhibition [6] 2.12% | RAM network inhibition [7] 4.46%

COCCNC(=O)CN(c1ccc(C)cc1)S(=O)(=O)c1ccc(SC)cc1
inactive: growth inhibition [1] -10.6% | growth inhibition [2] -12.2% | viability increase [3] -0.9% | viability [4] 96.2% | viability [5] 84.2% | inhibition [6] 0.71% | RAM network inhibition [7] 5.17%

CC1CCN(CCCNC(=O)CN2CCN(Cc3ccc(Cl)cc3)C2=O)CC1
inactive: growth inhibition [1] -8.6% | growth inhibition [2] -8.52% | viability increase [3] -0.83% | viability [4] 90.8% | viability [5] 89.3% | inhibition [6] 2.27% | RAM network inhibition [7] 4.2%

COc1ccc(CC(=O)Nc2oc(-c3ccccc3)c(-c3ccccc3)c2C#N)cc1OC
inactive: growth inhibition [1] -6.81% | growth inhibition [2] -2.63% | viability increase [3] -0.77% | viability [4] 76.9% | viability [5] 68.2% | inhibition [6] 1.75% | RAM network inhibition [7] 8.44%

CC1Cc2ccccc2N1C(=O)CSC1=NCCS1 (configuration not stated)
active: growth inhibition [2] 50.5%
inactive: growth inhibition [1] 7.58% | viability increase [3] -6.91% | viability [4] 92.6% | viability [5] 95.2% | inhibition [6] 2.67% | RAM network inhibition [7] 6.64%

COc1cc(C(=O)Nc2cc(-c3nc4cc(C)ccc4o3)ccc2C)cc(OC)c1OC
inactive: growth inhibition [1] 3.69% | growth inhibition [2] 8.25% | viability increase [3] -2.34% | viability [4] 97% | viability [5] 95.2% | inhibition [6] 0.43% | RAM network inhibition [7] -0.15%

CC(C)(C)NCCCCOc1ccc(F)cc1
inactive: growth inhibition [1] 0.455% | growth inhibition [2] -1.1% | viability increase [3] 0.34% | viability [4] 99.3% | viability [5] 101% | inhibition [6] 1.71% | RAM network inhibition [7] 1.66%

CC1(C)CC(=O)c2sc(NC(=O)c3ccco3)nc2C1
inactive: growth inhibition [1] -15% | growth inhibition [2] -0.525% | viability increase [3] -2.54% | viability [4] 94.2% | viability [5] 84.1% | inhibition [6] 0.735% | RAM network inhibition [7] 2.58%

O=C1C2C3C=CC(CO)(O3)C2C(=O)N1c1ccccc1-c1ccccc1 (configuration not stated)
inactive: viability increase [3] -4.39% | viability [4] 93.7% | viability [5] 92% | inhibition [6] 0.13% | RAM network inhibition [7] -1.89%
active: growth inhibition [1] 97.3% | growth inhibition [2] 100%

COC(=O)c1ccc(-c2nc(-c3cccs3)no2)cc1
inactive: growth inhibition [1] 11.1% | growth inhibition [2] 10.5% | viability increase [3] -5.21% | viability [4] 84.1% | viability [5] 76.7% | inhibition [6] 2.32% | RAM network inhibition [7] 0.79%

CC1(C)Cc2c(C#N)c(N3CCCC3)nc(-c3ccco3)c2CO1
inactive: growth inhibition [1] -9.34% | growth inhibition [2] -8.21% | viability increase [3] -5.07% | viability [4] 90.3% | viability [5] 85.7% | inhibition [6] 1.39% | RAM network inhibition [7] -1.01%

CC1CCN(S(=O)(=O)c2ccc3c(c2)oc(=O)n3CC(=O)N2c3ccccc3CC2C)CC1 (configuration not stated)
inactive: growth inhibition [1] -4.77% | growth inhibition [2] -7.59% | viability increase [3] -4.28% | viability [4] 68.5% | viability [5] 52.9% | inhibition [6] 2.85% | RAM network inhibition [7] 7.34%

COc1ccc(Br)cc1C1CC(=O)N2CN(Cc3ccccc3)CSC2=C1C#N (configuration not stated)
inactive: growth inhibition [1] 4.47% | growth inhibition [2] 12.8% | viability increase [3] -4.64% | viability [4] 85% | viability [5] 87.5% | inhibition [6] 2.63% | RAM network inhibition [7] 4.51%

CSC1=NCCN1C(=O)Cc1ccc(Cl)cc1
inactive: growth inhibition [1] 1.21% | growth inhibition [2] -7% | viability increase [3] 4.4% | viability [4] 108% | viability [5] 96.7% | inhibition [6] 0.105% | RAM network inhibition [7] -0.15%

COc1cc(OC)cc(OCC(O)Cn2cnc3cc(C)c(C)cc32)c1 (configuration not stated)
inactive: growth inhibition [1] -4.53% | growth inhibition [2] -8.79% | viability increase [3] -5.24% | viability [4] 80.2% | viability [5] 80.3% | inhibition [6] 1.33% | RAM network inhibition [7] -0.82%

Cc1cccc(NC(=O)c2cccnc2)c1
inactive: growth inhibition [1] -3.06% | growth inhibition [2] 4.14% | viability increase [3] 1.56% | viability [4] 97.2% | viability [5] 96.5% | inhibition [6] 0.405% | RAM network inhibition [7] 5.69%

COc1ccc(C(=O)Nc2cccnc2)cc1S(=O)(=O)N1CCOCC1
inactive: growth inhibition [1] -8.01% | growth inhibition [2] -10.6% | viability increase [3] -0.17% | viability [4] 103% | viability [5] 99.1% | inhibition [6] 0.84% | RAM network inhibition [7] 0.46%

Cc1ccc2c(c1)c1c(n2CC(O)CNC(CO)(CO)CO)CCCC1 (configuration not stated)
inactive: growth inhibition [1] -2.98% | growth inhibition [2] -11.3% | viability increase [3] -1.14% | viability [4] 94.9% | viability [5] 90.8% | inhibition [6] 0.175% | RAM network inhibition [7] -0.57%

COc1ccc2c(c1OC)C(=O)OC2Nc1ccccn1 (configuration not stated)
inactive: growth inhibition [1] 10.3% | growth inhibition [2] -7.84% | viability increase [3] -2.18% | viability [4] 102% | viability [5] 99.7% | inhibition [6] 1.34% | RAM network inhibition [7] 1.17%

CCOC(=O)c1csc(NC(=O)c2ccccc2)n1
inactive: growth inhibition [1] -6.33% | growth inhibition [2] 0.485% | viability increase [3] 4.7% | viability [4] 101% | viability [5] 99.7% | inhibition [6] 0.115% | RAM network inhibition [7] -2.57%

Cc1csc2ncc(C(=O)NCc3ccccn3)c(=O)n12
inactive: growth inhibition [1] -10.9% | growth inhibition [2] 3.67% | viability increase [3] -0.65% | viability [4] 100% | viability [5] 96.7% | inhibition [6] 1.58% | RAM network inhibition [7] 1.6%

CC(C)COC(=O)c1cc(=O)[nH]c2ccccc12
inactive: growth inhibition [1] -4.92% | growth inhibition [2] -14.4% | viability increase [3] -2.47% | viability [4] 87.4% | viability [5] 84.1% | inhibition [6] 0.855% | RAM network inhibition [7] 0.1%
